Data on 34 compounds can be found in ChEMBL document CHEMBL4229498 (Bioorg Med Chem, 2018).

SMILES strings stand for the structures.

A short description of data set [1]: Drug transport across apical to basolateral side in MDCK cells expressing MDR1 at 10 uM after 1 hr by mass spectrometer. It is filed as ADME, cell-based, Canis lupus familiaris. Particulars: dog. The gist of the method: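 MDCK-mdr1 cells (human MDR1-transfected) were grown 4 days to confluence on Transwell-type filters in DMEM/F12 with 10% FBS and antibiotics. Compound was added apically at 10 µM in HBSS with 25 mM D-glucose, HEPES-buffered to pH 7.4, and incubated 1 h at 37 °C. Apical and basal samples were collected, and results are given as % transported apical to basal.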

The target in data set [2] is Cannabinoid receptor 2 (Homo sapiens, UniProt P34972). Put plainly: Displacement of [3H]-CP55940 from human CB2 receptor expressed in CHO cell membranes after 1 hr by liquid scintillation spectrometry. For orientation: Displacement assays read how much labelled ligand stays bound in the presence of the test substance.
In data set [3] the target is T1, Cannabinoid receptor 1 (Homo sapiens, UniProt P21554). Briefly: Displacement of [3H]-CP55940 from human CB1 receptor expressed in CHO cell membranes after 1 hr by liquid scintillation spectrometry.
For data set [4], the target named is T1, Cannabinoid receptor 1. Particulars: HEK293.
The nature of data set [5]: Ratio of drug level in brain to plasma in C57BL6 mouse at […], po administered in cassette format. It is filed as ADME, organism-based.
A short description of data set [6]: Tmax in C57BL6 mouse plasma at […], po administered in cassette format. It is filed as ADME, organism-based.
Data set [7] in a line: Cmax in C57BL6 mouse plasma at […], po administered in cassette format. Details: dose 2.5 mg/kg, route oral. It is filed as ADME, organism-based.
Data set [8] deals with T1, Cannabinoid receptor 1. It is filed as functional, cell-based, HEK293.
Data set [9] can be described thus: Half life in C57BL6 mouse at […], po administered in cassette format. It is filed as ADME, organism-based. Conditions: in vivo.

T1 sequence (P21554 whole entry): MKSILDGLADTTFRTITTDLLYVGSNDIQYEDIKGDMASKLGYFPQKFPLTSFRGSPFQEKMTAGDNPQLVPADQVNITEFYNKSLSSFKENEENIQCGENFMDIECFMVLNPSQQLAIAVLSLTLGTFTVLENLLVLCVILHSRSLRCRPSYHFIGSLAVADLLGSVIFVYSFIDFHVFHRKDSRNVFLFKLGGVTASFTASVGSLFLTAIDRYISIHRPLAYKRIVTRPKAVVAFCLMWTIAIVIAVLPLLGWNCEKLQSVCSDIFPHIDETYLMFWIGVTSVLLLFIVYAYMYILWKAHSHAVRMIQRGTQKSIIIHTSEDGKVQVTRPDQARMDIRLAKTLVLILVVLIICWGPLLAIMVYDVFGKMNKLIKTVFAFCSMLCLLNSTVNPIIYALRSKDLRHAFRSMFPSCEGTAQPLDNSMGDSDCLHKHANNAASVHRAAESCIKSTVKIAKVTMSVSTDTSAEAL
Sequence of Cannabinoid receptor 2 (P34972 whole entry): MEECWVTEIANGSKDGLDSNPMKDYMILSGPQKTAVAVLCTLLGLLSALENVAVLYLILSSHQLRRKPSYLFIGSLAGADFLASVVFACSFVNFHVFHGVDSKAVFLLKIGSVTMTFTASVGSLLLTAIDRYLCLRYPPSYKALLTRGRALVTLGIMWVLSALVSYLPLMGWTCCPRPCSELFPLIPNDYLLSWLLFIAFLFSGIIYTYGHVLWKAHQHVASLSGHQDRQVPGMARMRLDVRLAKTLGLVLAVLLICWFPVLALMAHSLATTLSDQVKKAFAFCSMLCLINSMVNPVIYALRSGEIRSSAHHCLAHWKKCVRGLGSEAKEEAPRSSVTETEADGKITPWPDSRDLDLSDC

In general, Ki refers to the equilibrium dissociation constant of an inhibitor or competing ligand from its target. As to `CC(C)(C)OC(=O)N1CCN(c2ncnc3c2nc(-c2ccccc2Cl)n3-c2ccc(Cl)cc2)CC1`, the Drug transport in data set [1] is listed as 3%. Besides, the values for the Ki in data set [2] and in data set [3] were 3400 nM and 5 nM, respectively. For `O=C(OC1CCC1)N1CCN(c2ncnc3c2nc(-c2ccccc2Cl)n3-c2ccc(Cl)cc2)CC1`, the Ki in [2] came to 3400 nM; in data set [3], 3 nM. Take `CC(C(=O)N1CCN(c2ncnc3c2nc(-c2ccccc2Cl)n3-c2ccc(Cl)cc2)CC1)c1ccccc1` (stereo not given): the inhibition constant Ki turned out to be 560 nM in [2] and 3 nM in data set [3]. As for `O=C(NS(=O)(=O)c1ccccc1F)N1CCN(c2ncnc3c2nc(-c2ccccc2Cl)n3-c2ccc(Cl)cc2)CC1`, the inhibition constant (Ki) in [3] worked out at 250 nM. Take `O=C(C1CCSCC1)N1CCN(c2ncnc3c2nc(-c2ccccc2Cl)n3-c2ccc(Cl)cc2)CC1`: the Ki in [2] worked out at 530 nM.

In data set [3], `O=C(N1CCCC1)N1CCN(c2ncnc3c2nc(-c2ccccc2Cl)n3-c2ccc(Cl)cc2)CC1` came in with an inhibitory constant (Ki) of 13 nM. Consider `O=C(CC1CCCC1)N1CCN(c2ncnc3c2nc(-c2ccccc2Cl)n3-c2ccc(Cl)cc2)CC1`, for which the inhibition constant Ki in data set [2] is greater than 10000 nM; in data set [3] it was 0.4 nM. `O=C(NC1CCCC1)N1CCN(c2ncnc3c2nc(-c2ccccc2Cl)n3-c2ccc(Cl)cc2)CC1` displayed a Drug transport in [1] of 3%. The same measure, in the same setting: the figure for `N=C(Nc1ccc(F)cc1)N1CCN(c2ncnc3c2nc(-c2ccccc2Cl)n3-c2ccc(Cl)cc2)CC1` is 0.4%; for `O=C(Nc1ccc(F)c(F)c1)N1CCN(c2ncnc3c2nc(-c2ccccc2Cl)n3-c2ccc(Cl)cc2)CC1` it is 0%. Compound `O=S(=O)(C1CC1)N1CCN(c2ncnc3c2nc(-c2ccccc2Cl)n3-c2ccc(Cl)cc2)CC1` gave a Drug transport in [1] of 4%. The inhibition constant (Ki) in data set [3] stood at 5 nM.

For the compound `O=S(=O)(CC1CCOCC1)N1CCN(c2ncnc3c2nc(-c2ccccc2Cl)n3-c2ccc(Cl)cc2)CC1`, in [1], the Drug transport stood at 9%. Moreover, the inhibitory constant (Ki) in data set [2] is 3000 nM; in data set [3], 3 nM. In the case of `O=C(OCC1CCC1)N1CCN(c2ncnc3c2nc(-c2ccccc2Cl)n3-c2ccc(Cl)cc2)CC1`, the Drug transport in data set [1] came out at 0%. In addition, the Ki is 4600 nM in [2] and 3 nM in data set [3]. This compound also had a Ke in data set [4] of 12 nM. Consider `O=S(=O)(CCC(F)(F)F)N1CCN(c2ncnc3c2nc(-c2ccccc2Cl)n3-c2ccc(Cl)cc2)CC1`, for which the Ki in data set [2] came out at 500 nM; in data set [3], 1.2 nM. Taken in the same sequence, the figures for `O=C(CC1CCOC1)N1CCN(c2ncnc3c2nc(-c2ccccc2Cl)n3-c2ccc(Cl)cc2)CC1` (stereo not given) were 3000 nM and 8 nM.

The compound `CCCCS(=O)(=O)N1CCN(c2ncnc3c2nc(-c2ccccc2Cl)n3-c2ccc(Cl)cc2)CC1` had a Drug transport in data set [1] of 5%. Still for that read-out and setting: the figure for `O=C(Nc1ccccn1)N1CCN(c2ncnc3c2nc(-c2ccccc2Cl)n3-c2ccc(Cl)cc2)CC1` is 1.2%. Take `O=S(=O)(CC1CCCCC1)N1CCN(c2ncnc3c2nc(-c2ccccc2Cl)n3-c2ccc(Cl)cc2)CC1`: the inhibitory constant (Ki) is 91 nM in [2] and 1.7 nM in data set [3]. In [2], `O=C(N1CCN(c2ncnc3c2nc(-c2ccccc2Cl)n3-c2ccc(Cl)cc2)CC1)C(F)(F)F` displayed an inhibition constant Ki of 130 nM. For `CCOCC(=O)N1CCN(c2ncnc3c2nc(-c2ccccc2Cl)n3-c2ccc(Cl)cc2)CC1`, the Ki in data set [2] is greater than 10000 nM; in [3] it was 11 nM.

Compound `O=C(CN1CCCCC1)N1CCN(c2ncnc3c2nc(-c2ccccc2Cl)n3-c2ccc(Cl)cc2)CC1` yielded a Drug transport in data set [1] of 5%. Moreover, the Ki came out at 5000 nM in [2] and 21 nM in data set [3]. Regarding `CCS(=O)(=O)N1CCN(c2ncnc3c2nc(-c2ccccc2Cl)n3-c2ccc(Cl)cc2)CC1`, the Drug transport in [1] is listed as 18%. Besides, the inhibition constant (Ki) in [3] was found to be 3 nM. For the compound `CCCS(=O)(=O)N1CCN(c2ncnc3c2nc(-c2ccccc2Cl)n3-c2ccc(Cl)cc2)CC1`, the Drug transport in data set [1] was determined as 6%. One may read the Tmax as the time at which the peak concentration occurs. One may read the Cmax as the highest concentration seen after dosing. The EC50 is the concentration needed to bring the measured effect to its halfway point. For orientation: half-life means the time in which the quantity being followed falls by half. The low end stands for rapid decline, the high end for slow decline. On to `O=C(Nc1ccc(OC(F)F)nc1)N1CCN(c2ncnc3c2nc(-c2ccccc2Cl)n3-c2ccc(Cl)cc2)CC1`, for which the BPR in data set [5] worked out at 0.18. Besides, the Drug transport in data set [1] came out at 1.1%. The compound further displayed a Ki in [2] greater than 10000 nM. For the same compound, the time of peak concentration (Tmax) in data set [6] amounted to 4 h. Also, the Cmax in [7] was found to be 500 ng/mL. This compound also registered a 50% effective concentration (EC50) in data set [8] of 590 nM. Further, the half-life in [9] is 6.1 h. As to `CC(C)S(=O)(=O)N1CCN(c2ncnc3c2nc(-c2ccccc2Cl)n3-c2ccc(Cl)cc2)CC1`, the Drug transport in data set [1] worked out at 11%. `CC(C)CS(=O)(=O)N1CCN(c2ncnc3c2nc(-c2ccccc2Cl)n3-c2ccc(Cl)cc2)CC1`: the Drug transport in data set [1] was found to be 0%. Moreover, the inhibition constant (Ki) in data set [2] came out at 2800 nM. Compound `O=C(Nc1ccc(F)cc1F)N1CCN(c2ncnc3c2nc(-c2ccccc2Cl)n3-c2ccc(Cl)cc2)CC1` yielded a Drug transport in [1] of 1.4%. Besides, the affinity in data set [3] corresponds to a Ki of 5 nM.

On to `CS(=O)(=O)N1CCN(c2ncnc3c2nc(-c2ccccc2Cl)n3-c2ccc(Cl)cc2)CC1`, for which the Drug transport in data set [1] is given as 14%. Besides, the inhibition constant Ki was 1700 nM in [2] and 24 nM in data set [3]. In the case of `CCCCC(=O)N1CCN(c2ncnc3c2nc(-c2ccccc2Cl)n3-c2ccc(Cl)cc2)CC1`, the Drug transport in [1] is 0%. Further, affinity in data set [3] was put at a Ki of 6 nM. In [1], `O=C(Nc1ccc(F)cc1)N1CCN(c2ncnc3c2nc(-c2ccccc2Cl)n3-c2ccc(Cl)cc2)CC1` displayed a Drug transport of 0%.

In [1], `O=C(Nc1ccccc1F)N1CCN(c2ncnc3c2nc(-c2ccccc2Cl)n3-c2ccc(Cl)cc2)CC1` showed a Drug transport of 5%. Same read-out and setting: the figure for `O=C(Nc1ccccc1)N1CCN(c2ncnc3c2nc(-c2ccccc2Cl)n3-c2ccc(Cl)cc2)CC1` is 1%. For `CC(C)(C)CC(=O)N1CCN(c2ncnc3c2nc(-c2ccccc2Cl)n3-c2ccc(Cl)cc2)CC1`, the figures for the inhibition constant Ki in data set [2] and in data set [3] were 5000 nM and 2 nM, respectively. In data set [1], `O=C(C1COc2ccccc2O1)N1CCN(c2ncnc3c2nc(-c2ccccc2Cl)n3-c2ccc(Cl)cc2)CC1` (stereo not given) showed a Drug transport of 0%. This compound registered a Ki in data set [3] of 5 nM.
